Results taken from ChEMBL document CHEMBL2169850, “3,6-bis(3-alkylguanidino)acridines as DNA-intercalating antitumor agents” (Eur J Med Chem, 2012).
Activity calls are given as the source filed them. The calls are words filed in the database; no cut-off is given here.

Legend:
[1] = test system: HL-60; experiment: Induction of necrosis in human HL60 cells at 5 to 25 uM incubated for 24 hrs by AnnexinV/propidium iodide staining method; type: functional, cell-based
Outline: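 HL-60 cells (1.5 × 10^5) were exposed to compound, then stained 10 min with Annexin V-FITC in HEPES/CaCl2/NaCl binding buffer. Cells were washed, briefly stained with propidium iodide and analysed by flow cytometry for apoptotic and necrotic fractions. Mean ± SD of at least three independent experiments.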

[2] = target: T1, DNA topoisomerase 1 (Homo sapiens) (UniProt P11387); experiment: Inhibition of human topoisomerase 1 assessed as reduction in pBR322 DNA relaxation of relaxation at 60 uM by DNA unwinding assay
T1 sequence (whole entry): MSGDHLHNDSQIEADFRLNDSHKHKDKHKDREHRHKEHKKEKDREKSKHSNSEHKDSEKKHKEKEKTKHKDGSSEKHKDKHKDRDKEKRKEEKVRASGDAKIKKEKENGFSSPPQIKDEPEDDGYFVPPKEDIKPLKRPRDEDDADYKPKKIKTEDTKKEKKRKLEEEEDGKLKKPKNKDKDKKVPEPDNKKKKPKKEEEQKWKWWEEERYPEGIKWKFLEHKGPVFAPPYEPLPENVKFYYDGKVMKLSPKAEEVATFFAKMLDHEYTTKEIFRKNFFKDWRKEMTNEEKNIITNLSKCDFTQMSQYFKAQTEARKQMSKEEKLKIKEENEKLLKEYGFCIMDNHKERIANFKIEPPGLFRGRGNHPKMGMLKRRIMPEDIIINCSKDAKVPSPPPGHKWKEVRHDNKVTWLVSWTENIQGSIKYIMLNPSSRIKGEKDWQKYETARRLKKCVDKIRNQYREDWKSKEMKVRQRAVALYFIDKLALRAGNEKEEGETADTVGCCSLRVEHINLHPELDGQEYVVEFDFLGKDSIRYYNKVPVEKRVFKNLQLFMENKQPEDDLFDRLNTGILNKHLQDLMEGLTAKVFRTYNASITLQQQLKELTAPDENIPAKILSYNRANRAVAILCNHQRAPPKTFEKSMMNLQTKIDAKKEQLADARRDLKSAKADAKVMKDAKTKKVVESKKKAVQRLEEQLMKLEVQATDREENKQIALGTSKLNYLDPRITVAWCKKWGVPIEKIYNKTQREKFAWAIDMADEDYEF

[3] = test system: HL-60; experiment: Cell cycle arrest in human HL60 cells assessed as accumulation at G1 phase at 25 uM incubated for 72 hrs by flow cytometry (reference value: 47.02 +/- 6.19%); type: functional
[4] = test system: HL-60; experiment: Induction of apoptosis in human HL60 cells at 5 to 25 uM incubated for 72 hrs by AnnexinV/propidium iodide staining method; type: functional, cell-based
Outline: (§1)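 HL-60 cells (1.5 × 10^5) were treated at 5–25 µM for 24, 48 or 72 h and harvested. They were stained with Annexin V-FITC for 10 min in HEPES/CaCl2/NaCl binding buffer, washed, briefly stained with PI (1 mg/mL) and analysed by flow cytometry for apoptosis and necrosis. Mean ± SD, n ≥ 3.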

[5] = test system: HL-60; experiment: Induction of apoptosis in human HL60 cells at 5 to 25 uM incubated for 24 hrs by AnnexinV/propidium iodide staining method; type: functional, cell-based; outline: as §1
[6] = test system: Nucleic Acid; experiment: Binding affinity to calf thymus DNA at 9.6 uM by spectrofluorimetric titration assay; type: nucleic-acid assay; conditions: Bos taurus
Outline: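 Fluorescence titration at 25 °C in 0.01 M Tris, pH 7.4. Compound (9.58 × 10^-6 M) was titrated with ctDNA from 0 to 2.57 × 10^-4 M bp, excited at 384 nm, and emission recorded from 400 to 600 nm. K and n were obtained from McGhee–von Hippel fits of Scatchard data.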

[7] = test system: HL-60; experiment: Drug uptake in human HL60 cells with normal morphology at 50 uM incubated for 18 hrs by fluorescence microscopy; type: ADME, cell-based; conditions: hl-60, 18 h
Outline: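 HL-60 cells were treated with 50 µM compound for 18 h, washed with PBS, resuspended in HBSS and mounted as native slides. Cells were imaged by inverted fluorescence microscopy at 40×, with excitation 360/40 and emission 470/40. The fluorescence channel was merged with brightfield images.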

SMILES | Activity [1] | Topoisomerase 1 inhibition (active/inactive) [2] | Activity [3] | Activity [4] | Activity [5] | Activity [6] | Drug uptake [7]
CCNC(=N)Nc1ccc2cc3ccc(NC(=N)NCC)cc3nc2c1.Cl.Cl.O | inactive | Active | inactive | inactive | inactive | – | –
CCCCCCNC(=N)Nc1ccc2cc3ccc(NC(=N)NCCCCCC)cc3nc2c1.Cl.Cl.O | – | Active | 73.59% | Active | – | Active | Active
